Assay results published in ChEMBL document CHEMBL1129605, “Synthesis, structure-activity relationships, and molecular modeling studies of N-(indol-3-ylglyoxylyl)benzylamine derivatives acting at the benzodiazepine receptor” (J Med Chem, 1996).
pKi: −log10 of the molar value.

Columns and labels:
[1] = target: T1, GABA-A receptor; anion channel (Bos taurus) (UniProt P10063+P08220+P20237+P08219+P10064+P22300); assay: Inhibition of [3H]- flunitrazepam binding to GABA-A central benzodiazepine receptor of bovine cortical membranes at 10 uM
In short: (§1)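 Filtration binding of [3H]flunitrazepam to bovine cerebral cortex membranes, freeze–thawed and washed in 50 mM Tris-citrate pH 7.4. […] IC50 taken from log-probit plots and converted to Ki, mean ± SEM of three determinations.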

[2] = target: T1, GABA-A receptor; anion channel (Bos taurus); assay: In vitro inhibition of [3H]- flunitrazepam binding to GABA-A central benzodiazepine receptor of bovine cortical membranes at 10 uM; in short: as §1
[3] = target: GABA-A receptor; anion channel; assay: In vitro inhibition of [3H]- flunitrazepam binding to GABA-A benzodiazepine receptor of bovine cortical membranes; parameters: species or system Bos taurus; in short: as §1
[4] = target: T1, GABA-A receptor; anion channel (Bos taurus); assay: Gamma AminoButyric Acid(GABA) ratio is the Ki without GABA / Ki with GABA; type: protein-complex assay
In short: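 Ki for [3H]flunitrazepam displacement from bovine cortical membranes determined both without and with GABA. The ratio is Ki without GABA divided by Ki with GABA.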

[5] = target: T1, GABA-A receptor; anion channel (Bos taurus); assay: Specific [35S]- TBPS binding at high affinity site loated near chloride channel of GABA-A receptor chloride complex; type: protein-complex assay; parameters: concentration or dose not given beside the values
In short: (§2)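 Bovine cerebral cortex membranes, freeze–thawed and washed in 50 mM Tris-citrate pH 7.4, incubated with 5 nM [35S]TBPS for 90 min at 25 °C in the same buffer plus 200 mM KBr and 0.1 mM EDTA. Compounds tested at 0.5 μM in ethanol (≤0.2%) with 1 μM GABA present. Nonspecific binding taken with 600 μM picrotoxinin. Bound ligand collected by filtration and counted by scintillation.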

[6] = Partition coefficient of compound; type: physicochemical; settings: octanol/water
In short: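 Shake-flask partition at room temperature between octanol and phosphate buffer pH 7.4. Solute measured spectrophotometrically in both phases, with phase volumes adjusted so each phase held enough compound. Run at four different solute concentrations.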

[7] = target: T1, GABA-A receptor; anion channel (Bos taurus); assay: In vitro displacement of [35S]-TBPS binding from GABA-A receptor relative to clonazepam; type: protein-complex assay; in short: as §2

Compound | inhibition [1] | inhibition [2] | pKi [3] | GABA ratio [4] | further results
COc1ccc(NC(=O)C(=O)c2c[nH]c3ccc(Cl)cc23)cc1 | 10% | – | – | – | –
O=C(NCc1cccc(Cl)c1)C(=O)c1c[nH]c2ccccc12 | – | 96% | 6.80 | 0.95 | –
Cn1cc(C(=O)C(=O)NCc2ccc(Cl)cc2)c2ccccc21 | – | 86% | 6.00 | 1 | –
O=C(NCc1ccccc1Cl)C(=O)c1c[nH]c2ccc(Cl)cc12 | – | 40% | – | – | –
COc1cccc(CNC(=O)C(=O)c2c[nH]c3ccc(Cl)cc23)c1 | – | 89% | 6.79 | 0.79 | –
O=C(NCc1ccccc1F)C(=O)c1c[nH]c2ccc([N+](=O)[O-])cc12 | – | 42% | – | – | –
COc1ccc(NC(=O)C(=O)c2c[nH]c3ccc([N+](=O)[O-])cc23)cc1 | 12% | – | – | – | –
COc1ccc(CNC(=O)C(=O)c2c[nH]c3ccc(Cl)cc23)cc1 | 81% | – | 6.97 | 1 | –
O=C(NCCCc1ccccc1)C(=O)c1c[nH]c2ccccc12 | – | 78% | 5.90 | 1 | –
COc1ccc(CNC(=O)C(=O)c2c[nH]c3ccc(Cl)cc23)cc1OC | – | 94% | 7.52 | 0.82 | –
COc1cc(CNC(=O)C(=O)c2c[nH]c3ccc(Cl)cc23)ccc1O | – | 99% | 7.57 | 1.03 | –
O=C(NCc1ccccc1)C(=O)c1c[nH]c2ccccc12 | 98% | – | 6.92 | 0.87 | Activity [5]: 29%
COc1ccc(NC(=O)C(=O)c2c[nH]c3ccccc23)cc1 | 0% | – | – | – | –
O=C(Nc1ccc(O)cc1)C(=O)c1c[nH]c2ccc([N+](=O)[O-])cc12 | 76% | – | 5.74 | 1 | –
O=C(NCc1ccccc1Cl)C(=O)c1c[nH]c2ccc([N+](=O)[O-])cc12 | – | 48% | – | – | –
O=C(NCc1ccc(F)cc1)C(=O)c1c[nH]c2ccccc12 | – | 99% | 7.28 | 1.16 | logP [6]: 2.88; Activity [5]: 21%
O=C(NCc1ccccc1)C(=O)c1c[nH]c2ccc([N+](=O)[O-])cc12 | 55% | – | 6.93 | 1 | –
O=C1CN=C(c2ccccc2Cl)c2cc([N+](=O)[O-])ccc2N1 | – | – | – | – | Activity [5]: 100%
O=C(NCc1ccc(O)c(O)c1)C(=O)c1c[nH]c2ccc([N+](=O)[O-])cc12 | – | 98% | 7.32 | 1.35 | Activity [5]: 52%

Compound | inhibition [1] | inhibition [2] | pKi [3] | GABA ratio [4] | further results
O=C(NCc1ccc(Cl)cc1)C(=O)c1c[nH]c2ccc([N+](=O)[O-])cc12 | – | 2% | – | – | –
CCOC(=O)c1ncn2c1CN(C)C(=O)c1cc(F)ccc1-2 | – | – | – | – | Activity [5]: 15%
COc1ccc(CNC(=O)C(=O)c2c[nH]c3ccccc23)cc1 | 97% | – | 6.79 | 1 | –
COc1ccc(CNC(=O)C(=O)c2c[nH]c3ccc([N+](=O)[O-])cc23)cc1OC | – | 97% | 7.96 | 1 | Activity [5]: 31%
O=C(NCc1ccccc1Cl)C(=O)c1c[nH]c2ccccc12 | – | 77% | 5.59 | 0.93 | –
O=C(NCc1ccc(O)c(O)c1)C(=O)c1c[nH]c2ccccc12 | – | 95% | 6.46 | 1.56 | –
O=C(NCc1ccc(F)cc1)C(=O)c1c[nH]c2ccc(Cl)cc12 | – | 21% | – | – | –
O=C(NCc1ccc(O)cc1)C(=O)c1c[nH]c2ccc(Cl)cc12 | – | 98% | 6.82 | 1.1 | –
O=C(Nc1ccccc1)C(=O)c1c[nH]c2ccc([N+](=O)[O-])cc12 | 0% | – | – | – | –
O=C(NCc1ccc(F)cc1)C(=O)c1c[nH]c2ccc([N+](=O)[O-])cc12 | – | 24% | – | – | –
COc1cccc(CNC(=O)C(=O)c2c[nH]c3ccccc23)c1 | – | 97% | 6.54 | 0.74 | –
O=C(NCc1ccc(Cl)cc1)C(=O)c1c[nH]c2ccc(Cl)cc12 | – | 38% | – | – | –
COc1cc(CNC(=O)C(=O)c2c[nH]c3ccccc23)ccc1O | – | 96% | 6.85 | 1 | –
O=C(NCc1ccc(Cl)cc1)C(=O)c1c[nH]c2ccccc12 | – | 99% | 7.17 | 1.03 | Activity [5]: 27%
O=C(NCc1cccc(O)c1)C(=O)c1c[nH]c2ccc([N+](=O)[O-])cc12 | 95% | – | 7.19 | 1.32 | Activity [5]: 50%
O=C(NCc1ccccc1F)C(=O)c1c[nH]c2ccc(Cl)cc12 | – | 39% | – | – | –
O=C(NCc1ccccc1F)C(=O)c1c[nH]c2ccccc12 | – | 94% | 6.18 | 0.86 | –
O=C(NCc1cccc(Cl)c1)C(=O)c1c[nH]c2ccc([N+](=O)[O-])cc12 | – | 0% | – | – | –
O=C(Nc1ccccc1)C(=O)c1c[nH]c2ccc(Cl)cc12 | 0% | – | – | – | –

Compound | inhibition [1] | inhibition [2] | pKi [3] | GABA ratio [4] | further results
O=C(NCc1ccc(O)c(O)c1)C(=O)c1c[nH]c2ccc(Cl)cc12 | – | 96% | 6.74 | 1.33 | –
COc1ccc(CNC(=O)C(=O)c2c[nH]c3ccc([N+](=O)[O-])cc23)cc1 | 71% | – | 7.28 | 1.06 | logP [6]: 2.17; Activity [5]: 2%
COc1cccc(CNC(=O)C(=O)c2c[nH]c3ccc([N+](=O)[O-])cc23)c1 | – | 84% | 7.42 | 0.91 | Activity [5]: 10%
O=C(NCc1cccc(O)c1)C(=O)c1c[nH]c2ccc(Cl)cc12 | 95% | – | 6.24 | 1.45 | –
O=C(NCc1ccc(O)cc1)C(=O)c1c[nH]c2ccc([N+](=O)[O-])cc12 | 100% | – | 7.92 | 1.05 | logP [6]: 2.67; Activity [7]: 10%
O=C(NCc1cccc(Cl)c1)C(=O)c1c[nH]c2ccc(Cl)cc12 | – | 14% | – | – | –
O=C(NCCCc1ccccc1)C(=O)c1c[nH]c2ccc([N+](=O)[O-])cc12 | 52% | – | – | – | –
COc1cc(CNC(=O)C(=O)c2c[nH]c3ccc([N+](=O)[O-])cc23)ccc1O | – | 100% | 7.89 | 1.07 | Activity [5]: 27%
O=C(NCCCc1ccccc1)C(=O)c1c[nH]c2ccc(Cl)cc12 | 32% | – | – | – | –
O=C(Nc1ccccc1)C(=O)c1c[nH]c2ccccc12 | 10% | – | – | – | –
O=C(NCc1cccc(O)c1)C(=O)c1c[nH]c2ccccc12 | 91% | – | 6.09 | 1.25 | –
O=C(NCc1ccccc1)C(=O)c1c[nH]c2ccc(Cl)cc12 | 34% | – | 6.31 | 0.95 | –
O=C(Nc1ccc(O)cc1)C(=O)c1c[nH]c2ccccc12 | 65% | – | – | – | –
COc1ccc(CNC(=O)C(=O)c2c[nH]c3ccccc23)cc1OC | – | 99% | 7.03 | 0.8 | –
Cn1cc(C(=O)C(=O)NCc2cccc(O)c2)c2ccccc21 | 17% | – | – | – | –
O=C(NCc1ccc(O)cc1)C(=O)c1c[nH]c2ccccc12 | – | 96% | 6.37 | 1.35 | –
O=C(Nc1ccc(O)cc1)C(=O)c1c[nH]c2ccc(Cl)cc12 | 23% | – | – | – | –
COc1ccc(CNC(=O)C(=O)c2cn(C)c3ccccc23)cc1OC | – | 70% | 5.57 | 0.88 | –
